This is a sample that favours compounds with a hit; in the whole collection about 6.1% have one here.
RAM network inh: inhibitors of the yeast RAM network | S. cerevisiae dse1pr::URA3 reporter, 5-FOA growth OD615, 2 d; analog-sensitive cbk1-as2 kinase mutant strain | hit rate 1.8% among 190,000 | inhibition, % at 50 µM;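 active = inhibition above a set limit, 3 SD over mean compound inhibition, cut at about 8.4% in these data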;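 note: 0% = DMSO-only wells with no growth and 100% = 10 µM 1-NA-PP1 full growth; inhibition rescues growth on 5-FOA so higher OD means more RAM inhibition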
BB579 growth dn: reduces growth of yeast BB579 in restrictive medium; S. cerevisiae BB579 growth, OD615, 48 h; inhibition, % at 10 µM; hit rate 0.51% among 140,000;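 active = inhibition above a set limit, 3 SD over the mean compound inhibition, cut at about 44% in these data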
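System: Saccharomyces cerevisiae DeaD strain BB579, replicative lifespan model yeast. Buffer or medium: restrictive glucose-based CSMM-D medium. Doses: one dose, 10 µM compound with 0.25% DMSO. Timing: 4 h preincubation and 48 h exposure at 30 °C. Detection: turbidity as optical density at 615 nm. Benchmarks: amphotericin B 10 µg/mL, positive.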
Measles CPE: protection of cells from measles virus. Measles virus-infected cells, CPE protection, absorbance. protection (pct of control), % at 4 µM. hit rate 1.5% among 140,000; in the data active = protection mostly above about 24%, no sharp cut-off; inactive = mostly below about 26%
Yeast lifespan up: yeast lifespan extension; S. cerevisiae growth with nicotinamide, OD615; deaD strain in restrictive glucose medium; inhibition of the nicotinamide effect, % at 10 µM; hit rate 0.68% among 130,000; AID 775;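 active = inhibition above a set limit, placed 3 SD over the median of all compounds, cut at about 26% in these data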;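 note: 0% = nicotinamide-treated wells and 100% = cells grown without nicotinamide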
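assay system = DeaD-strain S. cerevisiae | buffer or medium = restrictive glucose medium | reagent = 1.5 mM nicotinamide | compound = 10 µM single point, 0.25% DMSO | incubation = 48 h compound exposure at 30 °C, humidified | signal = OD615 measurement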
WT yeast gro inh: growth inhibition of WT yeast, mitochondrial fusion screen; mitochondrial fusion phenotypic screen, WT strain; inhibition, % at 10 µM; hit rate 2.1% among 190,000; in the data active = inhibition above about 58%; tested in S. cerevisiae
hDAT+cocaine: human DAT dopamine uptake with cocaine, either direction; Q01959; LLC-PK1 hDAT cells, [14C]-dopamine uptake with cocaine IC80; actives deviate in either direction; B-score at 10 µM; hit rate 1.3% among 110,000;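 active = Z score or B-score, a plate-position-corrected score, falls beyond the plate's 99.7% confidence bounds, in either direction; inactive = both scores lie inside the 99.7% bounds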;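 note: scored against the spread of the other compound wells on the same plate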
Target sequence (Q01959 whole entry, looked up): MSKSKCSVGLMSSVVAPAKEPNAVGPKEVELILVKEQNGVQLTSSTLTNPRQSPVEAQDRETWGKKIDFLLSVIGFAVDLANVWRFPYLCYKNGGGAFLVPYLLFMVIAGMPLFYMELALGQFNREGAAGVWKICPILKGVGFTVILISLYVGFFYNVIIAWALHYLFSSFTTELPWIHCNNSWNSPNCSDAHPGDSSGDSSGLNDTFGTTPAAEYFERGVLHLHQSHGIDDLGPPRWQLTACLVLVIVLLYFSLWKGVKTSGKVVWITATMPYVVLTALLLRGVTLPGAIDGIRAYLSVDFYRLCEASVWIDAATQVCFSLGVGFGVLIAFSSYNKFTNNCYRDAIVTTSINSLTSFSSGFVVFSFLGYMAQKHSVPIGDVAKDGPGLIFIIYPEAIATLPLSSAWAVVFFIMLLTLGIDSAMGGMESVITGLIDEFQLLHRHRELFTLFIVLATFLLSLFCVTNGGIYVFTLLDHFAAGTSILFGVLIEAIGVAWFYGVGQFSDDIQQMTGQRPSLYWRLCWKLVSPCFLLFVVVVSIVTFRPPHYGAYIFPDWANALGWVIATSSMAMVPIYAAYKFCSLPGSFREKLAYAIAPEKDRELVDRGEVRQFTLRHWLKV
* marks the source's active call; other numbers are inactive results; · = no result shown.

SMILES	RAM network inh	BB579 growth dn	Measles CPE	Yeast lifespan up	WT yeast gro inh	hDAT+cocaine
O=C1C(=O)N(CCN2CCCCC2)c2ccccc21	1	-8	4	·	-3	-0.66
COc1ccc(COc2cc(-c3cccc(OC)c3)nc3ccc(NC(=O)c4ccccc4)cc23)cc1	3	-28	14	-2	-1	0.13
Cc1ccc(SCc2ccc(C(=O)Nc3cc([N+](=O)[O-])ccc3C)cc2)cc1	10*	-19	19	-8	22	0.34
COc1cc(NC(=O)Cc2ccccc2)ccc1NC(=O)c1ccco1	2	-23	64*	16	3	2.2
COc1ccc(C(C#N)Nc2ccccc2)cc1 (stereo not given)	0	-21	7	-6	-6	4.6*
Cc1c(NC(=O)c2noc(C(C)C)c2[N+](=O)[O-])c(=O)n(-c2ccccc2)n1C	1	9	29*	-5	14	0.044
O=C(Nc1ccc(F)cc1)N1CCC(c2nc3c(nnn3Cc3ccccc3Cl)c(=O)[nH]2)CC1	4	·	·	·	-8	·
O=C(N/C(=C/c1cn(-c2ccccc2)nc1-c1ccccc1)C(=O)N1CCOCC1)c1ccc(Cl)cc1Cl	8.9*	-63	3	6	-8	·
COc1cc(OC)c(-c2nc3c[n+](CC(=O)c4ccccc4)ccc3n2C)cc1OC	2	-5	38*	-1	10	-0.62
Cc1ccc(OCC(O)CN2C(=O)NC(C)(C)C2=O)cc1 (stereo not given)	0	-5	13	·	-5	0.09
CC(C)=CC(=O)Nc1nc2ccc([N+](=O)[O-])cc2s1	4	·	·	·	11	·
CSC1=NSC2=NC(=O)/C(=C\c3coc4ccccc4c3=O)C(=N)N12	1	70*	7	21	-13	·
O=C(Nc1ccccc1-c1nc2ccccc2[nH]1)c1ccc(S(=O)(=O)N2CCCCC2)cc1	4	-29	4	42*	11	0.067
Oc1ccc2ccccc2c1/C=N/Nc1ccccc1	0	-48	4	18	0	·
COCCNC(=O)CSc1c2c(nc3ccc(Cl)cc13)CCCC2	0	·	·	·	-2	·
COc1ccc(C2(O)CN(c3ccc(C)cc3)C3=[N+]2CCCC3)cc1 (stereo not given)	2	·	·	·	-6	·
O=C1c2cccc3cccc(c23)C(=O)N1c1ccccn1	2	·	·	·	5	·
N#C/C(=C1\CCCN1)c1ccc2ccccc2n1	8	-11	18*	-20	-13	-1.2
CCC(C(=O)NC1CCCC1)N(C(=O)Cn1nnc(-c2ccc(C)cc2)n1)C1CCCC1 (stereo not given)	0	-4	5	·	19	3.7*
CN1CCN(Cc2nc3ccccc3c(=O)n2Cc2nc(-c3ccc4ccccc4c3)cs2)CC1	3	-32	0	1	81*	·
CCOCCn1c(SCc2c(F)cccc2Cl)nc2c1c(=O)[nH]c(=O)n2C	1	-19	2	-5	-2	-0.25
COc1ccc(C(=O)CSc2nnc(-c3ccc(C)cc3)o2)cc1	1	-24	4	-5	-1	0.55
Cc1ccc(SCc2cc(=O)c3c(=O)n(-c4ccccc4)[nH]c3[nH]2)cc1	0	·	·	·	6	·
Cc1cc(C)nc(NC(=O)/C=C/c2ccc(Cl)cc2Cl)c1	0	-5	5	-15	74*	·
COc1cccc(Oc2cnc(N)nc2-c2ccc(OC)cc2O)c1	10*	-52	15	-13	14	0.32
SMILES	RAM network inh	BB579 growth dn	Measles CPE	Yeast lifespan up	WT yeast gro inh	hDAT+cocaine
COc1ccc(NC(=S)NC2CCCCCC2)c(OC)c1	1	0	13	1	64*	·
OCC1(Cc2ccc(Cl)cc2)CCN(Cc2ccccc2F)CC1	2	·	·	·	12	·
CCOC(=O)c1c(C)n(C)c2ccc(OC)c(NC(=O)CCN3CCSCC3)c12	-1	-36	37*	-4	-1	-0.12
Cc1ccc(C)c(N2CCN(C(=S)Nc3ccc4nc(N5CCN(C)CC5)cc(C)c4c3)CC2)c1	0	·	·	·	72*	·
O=C(/C(=C/O)N=Nc1ccc(Cl)cc1)c1ccncc1	0	-31	6	77*	20	-0.061
Cc1ccc(NC(=O)COC(=O)Cn2nc(C)c([N+](=O)[O-])c2C)c([N+](=O)[O-])c1	7	-17	40*	1	14	·
Cc1cc(=O)[nH]c(CN2CCOCC2)n1	1	·	·	·	-5	·
CCC(=O)Nc1ccc2c(c1)ncn2-c1ccc(OC)cc1	2	1	4	·	-7	2.9*
Cc1ccc(N(C(=O)c2snc(C(N)=O)c2N)C(C(=O)NCCC(C)C)c2ccco2)cc1 (stereo not given)	1	·	·	·	25	·
CC1CCN(c2ccccc2NC(=S)NC(=O)c2cccs2)CC1	2	-23	2	-15	58	-0.98
CCC1(C)CC(=O)N(c2ccc(C(=O)O)c(O)c2)C1=O (stereo not given)	1	20	36*	-11	-8	0.32
COC(=O)C1=C(N)Oc2cc(C)n(CC3CCCO3)c(=O)c2C1c1ccc(Cl)cc1 (stereo not given)	-1	-47	7	6	-24	0.44
CCC(C)(C)n1nnnc1CN1CCC(NC(=O)c2ccc(Br)cc2)CC1	0	4	8	·	-5	1.8*
O=C(NCCOc1ccccc1)c1ccccc1[N+](=O)[O-]	-1	·	·	·	0	·
Cc1nn(Cc2ccc(Cl)cc2Cl)c(C)c1NC(=O)NC12CC3CC(CC(C3)C1)C2	2	-17	8	-3	68*	1.2
O=C(NC(=S)Nc1ccccc1N1CCCC1)c1ccc(F)cc1	2	·	·	·	50	·
Cc1ccc(-c2[nH]nc3c2C(c2cccnc2)C(C#N)=C(N)O3)cc1 (stereo not given)	2	-7	31	-12	-15	0.0096
CCOc1ccc(C(C)NC(=S)NC2CCCCC2)cc1OCC (stereo not given)	1	·	·	·	33	·
CC1=CC(C)(C)Nc2ccc(OC(=O)CN3C(=O)c4cccc5cccc(c45)C3=O)cc21	1	-48	45*	-13	10	·
Cc1ccc(C(=O)NNC(=O)CCCN2C(=O)/C(=C/c3ccccc3Cl)SC2=S)cc1	10*	-17	25	2	-4	·
CC(/C=C1\SC(=S)N(NC(=O)c2ccc(C)cc2)C1=O)=C\c1ccccc1	6	-15	4	-15	-9	-0.01
Cc1cccc(-n2c(O)c(C=Nc3ccc(O)cc3)c3ccccc3c2=O)n1	6	-56	4	-2	-12	·
CC(C)OP(=O)(OC(C)C)C(NC(=O)c1cccc([N+](=O)[O-])c1)C(N)=O (stereo not given)	0	-6	3	-9	-13	0.33
N#Cc1c(N2CCCCC2)nc(N2CCCCC2)c2c1CCN(Cc1ccccc1)C2	-1	-46	12	-12	11	0.015
COc1ccc(C(O)C(CC(=O)NCCCOC(C)C)C(=O)NCCCOC(C)C)cc1OC (stereo not given)	0	-11	47	-2	-15	·
CC1CCN(CCOc2ccc(OCc3ccccc3)cc2)CC1	0	1	27	5	15	·
Fc1ccc2nc(Nc3nc4cc5c(cc4s3)OCCO5)sc2c1	5	-41	15	-2	20	·

From PubChem
